The subject of one assay is HL-60. The assay can be described thus: Antiproliferative activity against human HL60 cells by MTT assay. The assay is classed as functional. The following applies: read-out: ID50 (the source's name). The method, boiled down:
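HL-60 promyelocytic leukemia cells in suspension in RPMI 1640 with 10% FBS, 2 mM glutamine, 1 mM pyruvate, glucose, antibiotics, 37 °C, 5% CO₂. Plated 10⁴ cells/well 24 h before dosing. Exposed 72 h to 0.1–100 µg/ml, ethanol vehicle. MTT (5 mg/ml stock) added for the last 3–4 h. SDS/DMF lysis for 24 h, OD 570 nm. ID₅₀ mean ± SD. Triplicates, 3–5 experiments.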
On the technique in general: Tetrazolium dyes change colour on reduction, which living cells bring about.

For a further assay, the system named is A549. The assay can be described thus: Antiproliferative activity against human A549 cells by […]. The assay is classed as functional. The following applies: read-out: ID50 (the source's name). The essentials: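 A549 human lung adenocarcinoma cells grown at 37 °C, 5% CO₂ in RPMI 1640+Opti-MEM (1:1) with 5% FBS, 2 mM glutamine, penicillin/streptomycin. Plated 10⁴ cells/well 24 h before dosing. Exposed 72 h to 0.1–100 µg/ml, ethanol vehicle. Cold 50% TCA fixation at 4 °C for 1 h, 0.4% SRB stain, OD 540 nm. ID₅₀ per experiment, mean ± SD. Triplicates, 3–5 experiments.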

In brackets after ≈: the same amount, converted by molar mass.

As for `C[C@@H]1CC(=O)C=C2CC[C@@H]([C@@]3(C)CO3)C[C@]21C`, the IC50 is 27.6 µg/mL (≈ 118 µM) with HL-60 and 167 µg/mL (≈ 713 µM) in the assay with A549.

On to `C[C@@H]1CC(=O)C=C2[C@H](O)C[C@H]([C@@]3(C)CO3)C[C@]21C`, for which the values for the IC50 in the assay with HL-60 and in the assay on A549 were 345 µg/mL (≈ 1380 µM) and 289 µg/mL (≈ 1150 µM), respectively.

Regarding `C=C(C)[C@@H]1CCC2=CC(=O)C[C@@H](C)[C@]2(C)C1` [NOOTKATONE], the IC50 stood at 4.27 µg/mL (≈ 19.6 µM) with HL-60 and 58.4 µg/mL (≈ 267 µM) in the assay on A549.

`C[C@@H]1CC(=O)C=C2CC[C@](O)(C(C)(O)CO)C[C@]21C` (some centres undefined): the figures for the IC50 in the assay on HL-60 and in the assay with A549 were 25.8 µg/mL (≈ 96.1 µM) and 290 µg/mL (≈ 1080 µM), respectively.

Regarding `C=C(C)[C@@H]1C[C@@H](O)C2=CC(=O)C[C@@H](C)[C@]2(C)C1`, the figures for the IC50 in the assay with HL-60 and in the assay with A549 were 25.7 µg/mL (≈ 110 µM) and 62.7 µg/mL (≈ 268 µM), respectively.

With `C=C(CO)[C@@H]1CCC2=CC(=O)C[C@@H](C)[C@]2(C)C1`, the results for the IC50 in the assay with HL-60 and in the assay on A549 were 4.4 µg/mL (≈ 18.8 µM) and 36 µg/mL (≈ 154 µM), respectively.

Turning to `C[C@@H]1CC(=O)C=C2CC[C@@H](C(C)(O)CO)C[C@]21C` (some centres undefined), the results for the IC50 with HL-60 and in the assay on A549 were 284 µg/mL (≈ 1130 µM) and 325 µg/mL (≈ 1290 µM), respectively.

The values above are taken from ChEMBL document CHEMBL1764949, “Microbial transformation of (+)-nootkatone and the antiproliferative activity of its metabolites” (2011).
